Experimental data as given in ChEMBL document CHEMBL1136016, “Synthesis, biological activity, and molecular modeling investigation of new pyrazolo[4,3-e]-1,2,4-triazolo[1,5-c]pyrimidine derivatives as human A(3) adenosine receptor antagonists” (J Med Chem, 2002).

Key:
Adenosine receptor A2b [1] = target: T1, Adenosine receptor A2b (Homo sapiens, UniProt P29275); assay: Displacement of [3H]DPCPX from human Adenosine A2B receptor expressed in HEK293 cells; range 124-180; assay type: cell-based
T1 sequence (P29275 whole entry): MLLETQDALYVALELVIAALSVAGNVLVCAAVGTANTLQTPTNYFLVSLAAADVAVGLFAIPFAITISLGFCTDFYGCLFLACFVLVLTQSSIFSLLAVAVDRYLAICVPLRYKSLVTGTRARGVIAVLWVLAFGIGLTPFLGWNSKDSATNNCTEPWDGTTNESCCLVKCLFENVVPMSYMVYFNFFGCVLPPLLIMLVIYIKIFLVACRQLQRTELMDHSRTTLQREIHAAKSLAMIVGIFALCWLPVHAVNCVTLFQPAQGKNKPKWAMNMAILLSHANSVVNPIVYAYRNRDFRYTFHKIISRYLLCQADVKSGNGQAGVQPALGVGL
Summary of the method: (§1)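 HEK-293 membranes expressing the human receptor were incubated 60 min at 25 °C. Six to eight test concentrations were used. Nonspecific binding was set with NECA. n = 3-6.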

Adenosine receptor A1 [2] = target: T2, Adenosine receptor A1 (Homo sapiens, UniProt P30542); assay: Displacement of [3H]DPCPX from human Adenosine A1 receptor expressed in CHO cells; range 184-333; assay type: cell-based
T2 sequence (P30542 whole entry): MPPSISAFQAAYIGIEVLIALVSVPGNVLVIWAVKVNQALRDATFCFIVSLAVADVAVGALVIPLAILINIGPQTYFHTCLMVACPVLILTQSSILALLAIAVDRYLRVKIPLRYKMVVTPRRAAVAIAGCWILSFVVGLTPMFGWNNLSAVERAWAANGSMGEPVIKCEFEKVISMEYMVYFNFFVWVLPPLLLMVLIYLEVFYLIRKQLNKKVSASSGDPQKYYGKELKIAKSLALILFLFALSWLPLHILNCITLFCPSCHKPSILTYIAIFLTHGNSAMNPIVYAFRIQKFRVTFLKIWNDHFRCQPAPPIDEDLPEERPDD

Adenosine receptor A2a [3] = target: T3, Adenosine receptor A2a (Homo sapiens, UniProt P29274); assay: Displacement of [3H]SCH-58261 from human Adenosine A2A receptor expressed in HEK293 cells; range 78-114; assay type: cell-based
T3 sequence (P29274 whole entry): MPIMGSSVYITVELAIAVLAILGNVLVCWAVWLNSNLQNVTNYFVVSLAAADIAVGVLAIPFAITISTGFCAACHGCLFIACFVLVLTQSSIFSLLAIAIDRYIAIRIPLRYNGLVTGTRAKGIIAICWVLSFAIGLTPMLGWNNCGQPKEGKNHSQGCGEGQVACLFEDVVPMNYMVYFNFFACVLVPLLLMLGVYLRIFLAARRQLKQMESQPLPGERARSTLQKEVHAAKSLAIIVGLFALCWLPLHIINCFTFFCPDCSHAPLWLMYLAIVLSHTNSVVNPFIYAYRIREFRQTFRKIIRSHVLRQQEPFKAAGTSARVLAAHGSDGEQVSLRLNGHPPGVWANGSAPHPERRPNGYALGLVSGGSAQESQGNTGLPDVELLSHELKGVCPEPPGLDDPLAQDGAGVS

[4] = target: Adenosine receptors; A2b & A3 (Homo sapiens) (UniProt P29275+P0DMS8); assay: Selectivity ratio (h2B/hA3); assay type: protein assay
[5] = target: Adenosine receptors; A1 & A3 (Homo sapiens) (UniProt P30542+P0DMS8); assay: Selectivity ratio (hA1/hA3); assay type: protein assay
Adenosine receptor A3 [6] = target: T4, Adenosine receptor A3 (Homo sapiens, UniProt P0DMS8); assay: Displacement of [3H]MRE3008-F20 from human Adenosine A3 receptor expressed in HEK cells; range 0.53-0.68; assay type: cell-based, HEK293
T4 sequence (P0DMS8 whole entry): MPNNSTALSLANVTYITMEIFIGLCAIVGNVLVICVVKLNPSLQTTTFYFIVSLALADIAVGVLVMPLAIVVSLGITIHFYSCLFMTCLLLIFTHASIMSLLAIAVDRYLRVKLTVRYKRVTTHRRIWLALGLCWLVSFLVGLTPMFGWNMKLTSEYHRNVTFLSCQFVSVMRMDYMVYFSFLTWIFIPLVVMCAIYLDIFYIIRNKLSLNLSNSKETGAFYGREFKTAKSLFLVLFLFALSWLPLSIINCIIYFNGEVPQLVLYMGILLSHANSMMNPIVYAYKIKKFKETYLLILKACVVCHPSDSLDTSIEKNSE

Adenosine receptor A2b [7] = target: T1, Adenosine receptor A2b; assay: Displacement of [3H]DPCPX from human Adenosine A2B receptor expressed in HEK293 cells; […]; assay type: cell-based
Summary of the method: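 Competition binding on membranes of HEK-293 cells carrying recombinant human A2B receptor. Incubation 60 min at 25 °C in 50 mM Tris HCl pH 7.4 with 10 mM MgCl2, 1 mM EDTA, 0.1 mM benzamidine and 2 IU/mL adenosine deaminase. Radioligand 40 nM [3H]DPCPX, at least six to eight test concentrations. NECA defined nonspecific binding. Bound ligand separated on glass-fibre filters and counted; n = 3-6.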

Adenosine receptor A1 [8] = target: T2, Adenosine receptor A1; assay: Displacement of [3H]DPCPX from human Adenosine A1 receptor expressed in CHO cells; range 345-465; assay type: cell-based
Adenosine receptor A3 [9] = target: T4, Adenosine receptor A3; assay: Displacement of [3H]MRE3008-F20 binding at human Adenosine A3 receptor expressed in HEK cells; range 0.77-0.96; assay type: cell-based, HEK293
Adenosine receptor A2a [10] = target: T3, Adenosine receptor A2a; assay: Displacement of [3H]SCH-58261 from human Adenosine A2A receptor expressed in HEK293 cells; range 114-170; assay type: cell-based
Adenosine receptor A1 [11] = target: T2, Adenosine receptor A1; assay: Displacement of [3H]DPCPX from human Adenosine A1 receptor expressed in CHO cells; range 885-1163; assay type: cell-based
Summary of the method: (§2)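 Human recombinant A1 receptor in CHO cell membranes, resuspended in 50 mM Tris HCl pH 7.4. Displacement run 120 min at 25 °C with 1 nM [3H]DPCPX, 50 µg protein per assay, and at least six to eight test concentrations. Nonspecific binding defined with CHA. Bound and free separated on glass-fiber filters; filter radioactivity counted. n = 3-6.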

Adenosine receptor A2b [12] = target: T1, Adenosine receptor A2b; assay: Displacement of [3H]DPCPX from human Adenosine A2B receptor expressed in HEK293 cells; range 128-156; assay type: cell-based
Summary of the method: (§3)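 Membranes from HEK-293 cells with human recombinant A2B receptor. Incubation 60 min at 25 °C in 50 mM Tris HCl, 10 mM MgCl2, 1 mM EDTA, 0.1 mM benzamidine, pH 7.4, with 2 IU/mL adenosine deaminase and 40 nM [3H]DPCPX. At least six to eight test concentrations. Nonspecific binding defined with NECA. n = 3-6.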

Adenosine receptor A2a [13] = target: T3, Adenosine receptor A2a; assay: Displacement of [3H]SCH-58261 from human Adenosine A2A receptor expressed in HEK293 cells; range 552-839; assay type: cell-based
Adenosine receptor A3 [14] = target: T4, Adenosine receptor A3; assay: Inhibition of IB-MECA agonist-mediated cAMP production in CHO cell membranes expressing human Adenosine A3 receptor; range 1.8-5.6; assay type: functional, cell-based
Adenosine receptor A3 [15] = target: T4, Adenosine receptor A3; assay: biochemical
Adenosine receptor A1 [16] = target: T2, Adenosine receptor A1; assay: Displacement of [3H]DPCPX from human Adenosine A1 receptor expressed in CHO cells; range 237-384; assay type: cell-based
Summary of the method: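 Competition binding on membranes of CHO cells stably expressing human A1 receptor, resuspended in 50 mM Tris HCl pH 7.4. Incubation 120 min at 25 °C with 1 nM [3H]DPCPX, 50 µg protein per assay and at least six to eight test concentrations. CHA defined nonspecific binding. Bound ligand separated on glass-fibre filters and counted; n = 3-6.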

Adenosine receptor A3 [17] = target: T4, Adenosine receptor A3; assay: Displacement of [3H]MRE3008-F20 from human Adenosine A3 receptor expressed in HEK cells; range 0.31-0.56; assay type: cell-based, HEK293
Adenosine receptor A2a [18] = target: T3, Adenosine receptor A2a; assay: Displacement of [3H]SCH-58261 from human Adenosine A2A receptor expressed in HEK293 cells; range 8-18; assay type: cell-based
Adenosine receptor A2b [19] = target: T1, Adenosine receptor A2b; assay: Displacement of [3H]DPCPX from human Adenosine A2B receptor expressed in HEK293 cells; range 34-62; assay type: cell-based; summary of the method: as §1
Adenosine receptor A1 [20] = target: T2, Adenosine receptor A1; assay: Displacement of [3H]DPCPX from human Adenosine A1 receptor expressed in CHO cells; range 738-961; assay type: cell-based; summary of the method: as §2
Adenosine receptor A2b [21] = target: T1, Adenosine receptor A2b; assay: Displacement of [3H]DPCPX from human Adenosine A2B receptor expressed in HEK293 cells; range 40-69; assay type: cell-based; summary of the method: as §3
Adenosine receptor A3 [22] = target: T4, Adenosine receptor A3; assay: Displacement of [3H]MRE3008-F20 from human Adenosine A3 receptor expressed in HEK cells; range 0.22-0.40; assay type: cell-based, HEK293
Adenosine receptor A2a [23] = target: T3, Adenosine receptor A2a; assay: Displacement of [3H]SCH-58,261 from human Adenosine A2A receptor expressed in HEK293 cells; range 543-820; assay type: cell-based
Adenosine receptor A2b [24] = target: T1, Adenosine receptor A2b; assay: Displacement of [3H]DPCPX from human Adenosine A2B receptor expressed in HEK293 cells; range 149-204; assay type: cell-based; summary of the method: as §1
Adenosine receptor A1 [25] = target: T2, Adenosine receptor A1; assay: Displacement of [3H]DPCPX from human Adenosine A1 receptor expressed in CHO cells; range 198-382; assay type: cell-based; summary of the method: as §2
Adenosine receptor A2a [26] = target: T3, Adenosine receptor A2a; assay: Displacement of [3H]SCH-58261 from human Adenosine A2A receptor expressed in HEK293 cells; range 96-133; assay type: cell-based
Adenosine receptor A3 [27] = target: T4, Adenosine receptor A3; assay: biochemical; remark: listed apart in the source

**Q.** What does the source list for `CCCCn1cc2c(nc(NC(=O)Nc3cccc(OC)c3)n3nc(-c4ccco4)nc23)n1`?
**A.** Ki (Adenosine receptor A2b [1]): 150 nM; Ki (Adenosine receptor A1 [2]): 248 nM; Ki (Adenosine receptor A2a [3]): 95 nM; Ratio [4]: 250; Ratio [5]: 413; Ki (Adenosine receptor A3 [6]): 0.6 nM

**Q.** For `CCn1cc2c(nc(NC(=O)Nc3cccc(OC)c3)n3nc(-c4ccco4)nc23)n1`, which Ki (Adenosine receptor A2b [7]) is on record?
**A.** 215 nM

**Q.** What about the Ki (Adenosine receptor A1 [8]) of the same molecule?
**A.** 400 nM

**Q.** And the Ki (Adenosine receptor A3 [9])?
**A.** 0.86 nM

**Q.** And the Ki (Adenosine receptor A2a [10])?
**A.** 140 nM

**Q.** And the Ratio [4]?
**A.** 250

**Q.** And the Ratio [5]?
**A.** 465

**Q.** With `Cn1cc2c(nc(NC(=O)Nc3ccc4c(c3)OCO4)n3nc(-c4ccco4)nc23)n1` as the molecule, how does the Ki (Adenosine receptor A1 [11]) read?
**A.** 1020 nM

**Q.** And the Ki (Adenosine receptor A2b [12])?
**A.** 142 nM

**Q.** And the Ki (Adenosine receptor A2a [13])?
**A.** 680 nM

**Q.** What about the IC50 (Adenosine receptor A3 [14]) of the same molecule?
**A.** 3.2 nM

**Q.** What about the Ratio [4] of the same molecule?
**A.** 592

**Q.** And the Ratio [5]?
**A.** 4230

**Q.** What about the Ki (Adenosine receptor A3 [15]) of the same molecule?
**A.** 0.24 nM

**Q.** Which results are given for `CCCn1cc2c(nc(NC(=O)Nc3ccc(C)cc3)n3nc(-c4ccco4)nc23)n1`?
**A.** Ki (Adenosine receptor A1 [16]): 302 nM; Ki (Adenosine receptor A3 [17]): 0.4 nM; Ki (Adenosine receptor A2a [18]): 12 nM; Ki (Adenosine receptor A2b [19]): 46 nM; Ratio [4]: 115; Ratio [5]: 755

**Q.** With `CCCn1cc2c(nc(NC(=O)Nc3ccc4c(c3)OCO4)n3nc(-c4ccco4)nc23)n1` as the molecule, how does the Ki (Adenosine receptor A1 [20]) read?
**A.** 842 nM

**Q.** What about the Ki (Adenosine receptor A2b [21]) of the same molecule?
**A.** 53 nM

**Q.** And the Ki (Adenosine receptor A3 [22])?
**A.** 0.3 nM

**Q.** What about the Ki (Adenosine receptor A2a [23]) of the same molecule?
**A.** 667 nM

**Q.** And the Ratio [4]?
**A.** 177

**Q.** And the Ratio [5]?
**A.** 2810

**Q.** What does the source list for `CCCn1cc2c(nc(NC(=O)Nc3cccc(OC)c3)n3nc(-c4ccco4)nc23)n1`?
**A.** Ki (Adenosine receptor A2b [24]): 175 nM; Ki (Adenosine receptor A1 [25]): 275 nM; Ki (Adenosine receptor A2a [26]): 113 nM; Ratio [4]: 438; Ratio [5]: 688; Ki (Adenosine receptor A3 [27]): 0.4 nM
